In assay [1] the test system is Canis familiaris. Description: % inhibition of Histamine-stimulated gastric acid secretion in Heidenhain pouch dog at 4 uM/kg, on peroral administration of the compound. The class given is functional, Canis lupus familiaris, Stomach. The essentials: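 Heidenhain pouch dogs with histamine-stimulated acid secretion; compound given orally as a dry powder in a hard gelatin capsule; inhibition of acid secretion measured.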

Assay [2] deals with Canis familiaris. Description: % inhibition of Histamine-stimulated gastric acid secretion in Heidenhain pouch dog at 1 umol/kg on iv administration of the compound. The note with it: Canis lupus familiaris, Stomach. The class given is functional.
The target of assay [3] is Potassium-transporting ATPase (Sus scrofa, UniProt P19156). Description: Inhibition of K+ stimulated gastric ATPase activity. The class given is tissue-based, Stomach. Summed up:
(§1)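 K+-stimulated ATPase activity measured in a lyophilized gastric vesicle preparation at pH 7; enzyme concentration estimated at around 2 nM from 32P-ATP binding.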

In assay [4] the test system is Rattus norvegicus. Description: Inhibition of pentagastrin stimulated gastric acid secretion in anesthetized rat on iv administration of the compound. The class given is functional. The conditions noted are these: Stomach. The essentials: (§2)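 Anaesthetized rat with lumen-perfused stomach; acid secretion induced by pentagastrin; compound given intravenously; inhibition of acid output recorded.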

Assay [5] addresses Potassium-transporting ATPase (Sus scrofa) (UniProt P18434+P19156). The assay can be described thus: Inhibition of K+ stimulated gastric ATPase activity at 100 uM. It is filed as tissue-based. The conditions noted are these: Stomach. The essentials: as §1
In assay [6] the test system is Rattus norvegicus. Description: Inhibition of pentagastrin stimulated gastric acid secretion in anesthetized rat at 10 uM, on iv administration of the compound. The class given is functional, Stomach. The essentials: as §2
Assay [7] deals with Canis familiaris. The assay can be described thus: % inhibition of Histamine-stimulated gastric acid secretion in Heidenhain pouch dog at 1 uM/kg. The class given is functional, Canis lupus familiaris, Stomach.
In assay [8] the test system is Canis familiaris. The assay can be described thus: % inhibition of Histamine-stimulated gastric acid secretion in Heidenhain pouch dog at 4 uM/kg. It is filed as functional, Canis lupus familiaris, Stomach.
The test system of assay [9] is Canis familiaris. The assay can be described thus: % inhibition of Histamine-stimulated gastric acid secretion in Heidenhain pouch dog at 1 uM/kg, on peroral administration of the compound. It is filed as functional, Canis lupus familiaris, Stomach. The note with it: in the assay text read “on iv administration” for “on peroral administration”.
For assay [10], the system named is Rattus norvegicus. The assay can be described thus: Inhibition of pentagastrin stimulated gastric acid secretion in anesthetized rat at 10 uM/kg, on iv administration of the compound. It is filed as functional, Stomach. Summed up: as §2

Molecules are shown by their SMILES.

Chain of Potassium-transporting ATPase (P18434 whole entry): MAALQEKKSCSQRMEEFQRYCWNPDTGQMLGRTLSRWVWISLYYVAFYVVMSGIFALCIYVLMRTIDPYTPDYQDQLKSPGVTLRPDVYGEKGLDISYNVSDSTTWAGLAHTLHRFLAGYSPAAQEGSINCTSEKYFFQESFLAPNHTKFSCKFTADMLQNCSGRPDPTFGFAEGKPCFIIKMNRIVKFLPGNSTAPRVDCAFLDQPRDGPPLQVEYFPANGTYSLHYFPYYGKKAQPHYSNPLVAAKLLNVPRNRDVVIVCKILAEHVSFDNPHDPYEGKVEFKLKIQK
Chain of Potassium-transporting ATPase (P19156 whole entry): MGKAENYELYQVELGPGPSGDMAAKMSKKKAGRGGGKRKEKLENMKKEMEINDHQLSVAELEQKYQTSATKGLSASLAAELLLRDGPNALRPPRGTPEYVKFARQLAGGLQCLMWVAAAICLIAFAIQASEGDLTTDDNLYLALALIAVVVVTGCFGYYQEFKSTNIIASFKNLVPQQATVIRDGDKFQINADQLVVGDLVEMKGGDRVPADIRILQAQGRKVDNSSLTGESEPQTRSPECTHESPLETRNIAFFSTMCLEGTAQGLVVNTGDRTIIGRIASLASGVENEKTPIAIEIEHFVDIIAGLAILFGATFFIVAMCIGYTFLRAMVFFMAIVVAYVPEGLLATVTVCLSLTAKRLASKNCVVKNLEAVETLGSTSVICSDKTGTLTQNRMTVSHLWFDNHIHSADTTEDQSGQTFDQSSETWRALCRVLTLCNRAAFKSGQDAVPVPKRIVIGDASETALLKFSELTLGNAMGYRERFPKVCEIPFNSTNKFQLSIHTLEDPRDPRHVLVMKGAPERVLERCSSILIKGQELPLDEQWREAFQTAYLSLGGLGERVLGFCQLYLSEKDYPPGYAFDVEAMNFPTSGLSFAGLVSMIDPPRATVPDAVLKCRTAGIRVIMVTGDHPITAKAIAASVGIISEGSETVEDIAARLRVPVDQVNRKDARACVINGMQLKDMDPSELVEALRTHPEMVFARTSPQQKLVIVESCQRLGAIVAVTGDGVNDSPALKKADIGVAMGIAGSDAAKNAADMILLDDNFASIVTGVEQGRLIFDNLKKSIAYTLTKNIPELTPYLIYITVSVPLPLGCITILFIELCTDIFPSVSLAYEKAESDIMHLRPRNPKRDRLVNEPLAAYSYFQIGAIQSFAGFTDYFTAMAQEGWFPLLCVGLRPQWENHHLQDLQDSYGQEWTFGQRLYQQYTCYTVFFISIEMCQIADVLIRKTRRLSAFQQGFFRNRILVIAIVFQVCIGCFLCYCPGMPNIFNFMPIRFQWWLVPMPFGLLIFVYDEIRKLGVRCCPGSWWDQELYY

Usually Inhibition stands for how much of the control response was suppressed. Usually inhibition in vivo stands for the share of the control response that was lost under treatment. As a reminder, the IC50 is the concentration needed to halve the response being measured. Low values mean greater potency in that assay, high ones weaker potency in that assay. For orientation: ED50 means the midpoint of the dose-response relation. Read a high ED50 as a need for a large dose. In the case of `COc1cccc2c(Nc3ccccc3C)nc(N)nc12`, the Inhibition in assay [1] worked out at 0%. For the same molecule, the inhibition in vivo at 1 µmol/kg in assay [2] worked out at 39%. Moreover, the midpoint of inhibition in assay [3], the IC50, lay at 80 nM. For the same molecule, the ED50 in assay [4] is 7.11 µmol/kg.
The inhibition is the drop in the measured response relative to a control, in per cent. The molecule `Cc1ccccc1Nc1ncnc2ccccc12` showed an inhibition in [5] of 28%. The molecule further yielded an Inhibition in assay [6] of 9%.
Take `COc1cccc2c(N(C)c3ccccc3)nc(Nc3ccccc3C)nc12`: the Inhibition is 79% in assay [7] and 44% in assay [8]. In [3], this molecule registered an IC50 of 42 nM. Besides, the ED50 in assay [4] came to 1.39 µmol/kg.
For `Cc1ccccc1Nc1nc(N(C)c2ccccc2)c2sccc2n1`, the results for the Inhibition in [9], in assay [1] and in [10] were 84%, 12% and 50%, respectively. Moreover, the IC50 in [3] amounted to 19 nM.

(Values after ChEMBL document CHEMBL1128472, “Reversible inhibitors of the gastric (H+/K+)-ATPase. 5. Substituted 2,4-diaminoquinazolines and thienopyrimidines” (J Med Chem, 1995).)
